According to ChEMBL document CHEMBL1151164, “New prostanoids with cytotoxic activity from Taiwanese octocoral Clavularia viridis” (J Nat Prod, 2004):

Experiments:
HT-29 = test: Cytotoxicity against human HT-29 cells after 72 hrs by SRB assay; assay type: functional, cell-based; conditions: HT-29, 48 h, in the assay text read “48 hrs” for “72 hrs”
Summary of the method: (§1)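 Cells seeded in RPMI 1640 with 5% FBS at 37 °C, 5% CO2; after 24 h, two plates per line fixed in situ with TCA as time-zero. Drug added, then 48 h further incubation at 37 °C. Fixed with cold TCA, stained with 0.4% w/v SRB in 1% acetic acid, bound dye solubilized in 10 mM trizma base, absorbance 515 nm. IC50 = concentration halving absorbance versus untreated cells.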

PC-3 = test: Cytotoxicity against human PC3 cells after 72 hrs by SRB assay; assay type: functional, cell-based; conditions: PC-3, 48 h, in the assay text read “48 hrs” for “72 hrs”; summary of the method: as §1

Row | Compound | IC50 (HT-29) [µM] | IC50 (PC-3) [µM]
1 | CCCCC/C=C\C[C@@]1(O)C=C(I)C(=O)/C1=C\C=C\CCCC(=O)OC [IODOVULONE III] | > 10 | 6.7
2 | CCCCC/C=C\C[C@@]1(O)C=C(Cl)C(=O)/C1=C\C=C\CCCC(=O)OC [CHLOROVULONE II] | – | 0.8
3 | CCCCC/C=C\C[C@]1(O)C=CC(=O)/C1=C\C=C\CCCC(=O)OC | 7.9 | 3.9
4 | CCCCC/C=C\C[C@]1(O)C=CC(=O)/C1=C/C=C\CCCC(=O)OC | 6 | 7.2
5 | CCCCC/C=C\C[C@@]1(O)C=C(Cl)C(=O)/C1=C/C=C/CCCC(=O)OC [CHLOROVULONE III] | 2.7 | 1.9
6 | CCCCC/C=C\C[C@@]1(O)C=C(I)C(=O)/C1=C/C=C/CCCC(=O)OC [IODOVULONE II] | 6.5 | 3.9
7 | CCCCC/C=C\C[C@]1(O)C=CC(=O)/C1=C/C=C/CCCC(=O)OC | 4.1 | 5.4
8 | CCCCC/C=C\C[C@@]1(O)C=C(Br)C(=O)/C1=C/C=C/CCCC(=O)OC [BROMOVULONE II] | 5.4 | 5.6
9 | CCCCC/C=C\C[C@]1(OC(C)=O)C=CC(=O)/C1=C/C=C/CCCC(=O)OC [CLAVIRIDENONE E] | > 10 | 3.5
10 | CCCCC/C=C\C[C@@]1(O)C=C(Br)C(=O)/C1=C\C=C\CCCC(=O)OC [BROMOCLAVULONE III] | 0.5 | 0.5
